ChEMBL document CHEMBL1124369, “Pyrido[3,4-e]-1,2,4-triazines and related heterocycles as potential antifungal agents” (1989)
In brackets after ≈: the same amount, converted by molar mass.

How the values were obtained:
Aspergillus niger [1] = experiment: Antifungal activity against Aspergillus niger; assay type: functional
Method in brief: (§1)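 Agar dilution MIC. Twofold serial drug dilutions in yeast nitrogen base medium with 1% dextrose, 0.15% asparagine and 1.5% agar. Agar surfaces inoculated using a Steers multiple inocula replicator, then incubated at 35 °C for 24-48 h. MIC was recorded as the lowest concentration inhibiting visible growth. Amphotericin B, miconazole and nystatin served as controls.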

Kluyveromyces marxianus [2] = experiment: Antifungal activity against Candida pseudotropicalis; assay type: functional; method in brief: as §1
Candida albicans [3] = experiment: Antifungal activity against Candida albicans; assay type: functional; method in brief: as §1
Candida parapsilosis = experiment: Antifungal activity against Candida parapsilosis; assay type: functional; method in brief: as §1
Candida tropicalis [4] = experiment: Antifungal activity against Candida tropicalis; assay type: functional; method in brief: as §1
Trichophyton benhamiae [5] = experiment: Antifungal activity against Trichophyton mentagrophytes; Range is 32-64; assay type: functional, trychophyton mentagrophytes; method in brief: as §1
Trichophyton rubrum [6] = experiment: Antifungal activity against Trichophyton rubrum; Range is 32-64; assay type: functional; method in brief: as §1
Candida albicans [7] = experiment: Antifungal activity against Candida stellatoidea; assay type: functional; method in brief: as §1
Diutina rugosa = experiment: Antifungal activity against Candida rugosa; assay type: functional; method in brief: as §1
Trichophyton benhamiae [8] = experiment: Antifungal activity against Trichophyton mentagrophytes; Range is 16-32; assay type: functional; settings: trychophyton mentagrophytes
Trichophyton rubrum [9] = experiment: Antifungal activity against Trichophyton rubrum; assay type: functional; method in brief: as §1
Mucor fragilis = experiment: Antifungal activity against Mucor fragilis; assay type: functional; method in brief: as §1
Candida albicans [10] = experiment: Antifungal activity against Candida albicans; Range is 32-64; assay type: functional; method in brief: as §1
Trichophyton benhamiae [11] = experiment: Antifungal activity against Trichophyton mentagrophytes; Range is 32-128; assay type: functional, trychophyton mentagrophytes; method in brief: as §1
Trichophyton rubrum [12] = experiment: Antifungal activity against Trichophyton rubrum; Range is 64-128; assay type: functional
Aspergillus niger [13] = experiment: Antifungal activity against Aspergillus niger; Range is 64-128; assay type: functional; method in brief: as §1
Aspergillus niger [14] = experiment: Antifungal activity against Aspergillus niger; Range is 32-128; assay type: functional; method in brief: as §1
Trichophyton benhamiae [15] = experiment: Antifungal activity against Trichophyton mentagrophytes; assay type: functional, trychophyton mentagrophytes; method in brief: as §1
Trichophyton rubrum [16] = experiment: Antifungal activity against Trichophyton rubrum; Range is 2-4; assay type: functional; method in brief: as §1
Kluyveromyces marxianus [17] = experiment: Antifungal activity against Candida pseudotropicalis; Range is 32-64; assay type: functional; method in brief: as §1
Candida albicans [18] = experiment: Antifungal activity against Candida albicans; Range is 16-32; assay type: functional; method in brief: as §1
Kluyveromyces marxianus [19] = experiment: Antifungal activity against Candida pseudotropicalis; Range is 8-16; assay type: functional; method in brief: as §1
Aspergillus niger [20] = experiment: Antifungal activity against Aspergillus niger; Range is 8-16; assay type: functional; method in brief: as §1
Candida albicans [21] = experiment: Antifungal activity against Candida albicans; Range is 8-16; assay type: functional; method in brief: as §1
Trichophyton rubrum [22] = experiment: Antifungal activity against Trichophyton rubrum; Range is 4-8; assay type: functional; method in brief: as §1
Trichophyton benhamiae [23] = experiment: Antifungal activity against Trichophyton mentagrophytes; Range is 8-32; assay type: functional, trychophyton mentagrophytes; method in brief: as §1
Trichophyton rubrum [24] = experiment: Antifungal activity against Trichophyton rubrum; Range is 16-32; assay type: functional; method in brief: as §1
Trichophyton benhamiae [25] = experiment: Antifungal activity against Trichophyton mentagrophytes; Range is 64-128; assay type: functional, trychophyton mentagrophytes; method in brief: as §1
Aspergillus niger [26] = experiment: Antifungal activity against Aspergillus niger; Range is 32-64; assay type: functional; method in brief: as §1
Candida tropicalis [27] = experiment: Antifungal activity against Candida tropicalis; Range is 4-16; assay type: functional; method in brief: as §1
Trichophyton rubrum [28] = experiment: Antifungal activity against Trichophyton rubrum; Range is 1-2; assay type: functional; method in brief: as §1
Aspergillus niger [29] = experiment: Antifungal activity against Aspergillus niger; Range is 16-32; assay type: functional; method in brief: as §1
Candida tropicalis [30] = experiment: Antifungal activity against Candida tropicalis; Range is 8-32; assay type: functional; method in brief: as §1

Molecule | MIC (Aspergillus niger [1]) [µg/mL] | MIC (Kluyveromyces marxianus [2]) [µg/mL] | MIC (Candida albicans [3]) [µg/mL] | MIC (Candida parapsilosis; Lodderomyces parapsilosis) [µg/mL] | MIC (Candida tropicalis [4]) [µg/mL] | MIC (Candida albicans [7]) [µg/mL] | MIC (Diutina rugosa) [µg/mL] | MIC (Mucor fragilis) [µg/mL] | MIC (Trichophyton benhamiae [15]) [µg/mL] | other results
c1cc2c(cn1)NC1(CCCCC1)N=N2 | 128 (≈ 633 µM) | 128 (≈ 633 µM) | 128 (≈ 633 µM) | 128 (≈ 633 µM) | 128 (≈ 633 µM) |  |  |  |  | MIC (Trichophyton benhamiae [5]): 32 µg/mL (≈ 158 µM); MIC (Trichophyton rubrum [6]): 32 µg/mL (≈ 158 µM)
NYSTATIN | 16 | 8 | 16 |  | 16 | > 128 | > 128 | 16 |  | MIC (Candida parapsilosis): 16 µg/mL; MIC (Trichophyton benhamiae [8]): 16 µg/mL; MIC (Trichophyton rubrum [9]): 32 µg/mL
Cc1cc2nnc(-c3ccncc3)nc2c(C)n1 |  | 32 (≈ 135 µM) |  |  | 128 (≈ 539 µM) | 32 (≈ 135 µM) | 32 (≈ 135 µM) | > 128 |  | MIC (Candida albicans [10]): 32 µg/mL (≈ 135 µM); MIC (Trichophyton benhamiae [11]): 32 µg/mL (≈ 135 µM); MIC (Trichophyton rubrum [12]): 64 µg/mL (≈ 270 µM); MIC (Aspergillus niger [13]): 64 µg/mL (≈ 270 µM)
CN(C)c1ccc(-c2nnc3ccncc3n2)cc1 |  | 32 (≈ 127 µM) | 64 (≈ 255 µM) | 64 (≈ 255 µM) | 64 (≈ 255 µM) |  |  |  | 8 (≈ 31.8 µM) | MIC (Aspergillus niger [14]): 32 µg/mL (≈ 127 µM); MIC (Trichophyton rubrum [16]): 2 µg/mL (≈ 7.96 µM)
c1ccc(-c2nnc3ccncc3n2)nc1 | 32 (≈ 153 µM) |  | 64 (≈ 306 µM) | 64 (≈ 306 µM) | 64 (≈ 306 µM) | 16 (≈ 76.5 µM) | 64 (≈ 306 µM) | 64 (≈ 306 µM) | 32 (≈ 153 µM) | MIC (Kluyveromyces marxianus [17]): 32 µg/mL (≈ 153 µM); MIC (Trichophyton rubrum [16]): 2 µg/mL (≈ 9.56 µM)
FC(F)(F)c1nnc2ccncc2n1 | 32 (≈ 160 µM) |  |  |  | 32 (≈ 160 µM) | 16 (≈ 80 µM) | 16 (≈ 80 µM) | 8 (≈ 40 µM) |  | MIC (Candida albicans [18]): 16 µg/mL (≈ 80 µM); MIC (Kluyveromyces marxianus [19]): 8 µg/mL (≈ 40 µM)
c1ccc2c(c1)ncc1ncnnc12 [STRINOLINE] |  | 8 (≈ 43.9 µM) |  | 16 (≈ 87.8 µM) | 16 (≈ 87.8 µM) |  |  |  | 4 (≈ 22 µM) | MIC (Aspergillus niger [20]): 8 µg/mL (≈ 43.9 µM); MIC (Candida albicans [21]): 8 µg/mL (≈ 43.9 µM); MIC (Trichophyton rubrum [22]): 4 µg/mL (≈ 22 µM)
Cc1cc2nnc(C)nc2c(C)n1 |  |  | 8 (≈ 45.9 µM) |  | 32 (≈ 184 µM) | 64 (≈ 367 µM) | 64 (≈ 367 µM) | 16 (≈ 91.8 µM) |  | MIC (Aspergillus niger [14]): 32 µg/mL (≈ 184 µM); MIC (Kluyveromyces marxianus [19]): 8 µg/mL (≈ 45.9 µM); MIC (Trichophyton benhamiae [23]): 8 µg/mL (≈ 45.9 µM); MIC (Trichophyton rubrum [24]): 16 µg/mL (≈ 91.8 µM)
Cc1nc(C)c2nc(-c3ccc(F)cc3)nnc2c1NC(=O)c1ccccc1 | 128 (≈ 343 µM) | 128 (≈ 343 µM) | 128 (≈ 343 µM) | 128 (≈ 343 µM) | 128 (≈ 343 µM) |  |  |  |  | MIC (Trichophyton benhamiae [25]): 64 µg/mL (≈ 171 µM); MIC (Trichophyton rubrum [6]): 32 µg/mL (≈ 85.7 µM)
Fc1ccc(-c2nnc3ccncc3n2)cc1F |  | 8 (≈ 32.8 µM) | 16 (≈ 65.5 µM) | 16 (≈ 65.5 µM) |  |  |  |  | 4 (≈ 16.4 µM) | MIC (Aspergillus niger [26]): 32 µg/mL (≈ 131 µM); MIC (Candida tropicalis [27]): 4 µg/mL (≈ 16.4 µM); MIC (Trichophyton rubrum [28]): 1 µg/mL (≈ 4.09 µM)
c1cncc(-c2nnc3ccncc3n2)c1 |  | 4 (≈ 19.1 µM) |  | 16 (≈ 76.5 µM) |  | 32 (≈ 153 µM) | 16 (≈ 76.5 µM) | > 128 | 4 (≈ 19.1 µM) | MIC (Aspergillus niger [29]): 16 µg/mL (≈ 76.5 µM); MIC (Candida albicans [21]): 8 µg/mL (≈ 38.2 µM); MIC (Candida tropicalis [27]): 4 µg/mL (≈ 19.1 µM); MIC (Trichophyton rubrum [28]): 1 µg/mL (≈ 4.78 µM)
Cc1nnc2ccnc(C)c2n1 | 64 (≈ 400 µM) |  |  | 128 (≈ 799 µM) |  |  |  |  | 8 (≈ 49.9 µM) | MIC (Candida albicans [21]): 8 µg/mL (≈ 49.9 µM); MIC (Kluyveromyces marxianus [19]): 8 µg/mL (≈ 49.9 µM); MIC (Candida tropicalis [30]): 8 µg/mL (≈ 49.9 µM); MIC (Trichophyton rubrum [9]): 8 µg/mL (≈ 49.9 µM)
